Test results as given in PMC4586255 (DNA repair, 2010).
Substitutions are numbered along the chain they refer to. In names and notes the source's numbering stands.

B1: YFP-hEXO1-F506A;F507A: MIP-box (putative PIP-box) substitution variant of YFP-hEXO1 (protein, UniProt Q9UQ84 1-846, looked up, variant F506A F507A)
Exonuclease 1: MGIQGLLQFIKEASEPIHVRKYKGQVVAVDTYCWLHKGAIACAEKLAKGEPTDRYVGFCMKFVNMLLSHGIKPILVFDGCTLPSKKEVERSRRERRQANLLKGKQLLREGKVSEARECFTRSINITHAMAHKVIKAARSQGVDCLVAPYEADAQLAYLNKAGIVQAIITEDSDLLAFGCKKVILKMDQFGNGLEIDQARLGMCRQLGDVFTEEKFRYMCILSGCDYLSSLRGIGLAKACKVLRLANNPDIVKVIKKIGHYLKMNITVPEDYINGFIRANNTFLYQLVFDPIKRKLIPLNAYEDDVDPETLSYAGQYVDDSIALQIALGNKDINTFEQIDDYNPDTAMPAHSRSHSWDDKTCQKSANVSSIWHRNYSPRPESGTVSDAPQLKENPSTVGVERVISTKGLNLPRKSSIVKRPRSAELSEDDLLSQYSLSFTKKTKKNSSEGNKSLSFSEVFVPDLVNGPTNKKSVSTPPRTRNKFATFLQRKNEESGAVVVPGTRSRAACSSDSTDCVSNKVSIQPLDETAVTDKENNLHESEYGDQEGKRLVDTDVARNSSDDIPNNHIPGDHIPDKATVFTDEESYSFESSKFTRTISPPTLGTLRSCFSWSGGLGDFSRTPSPSPSTALQQFRRKSDSPTSLPENNMSDVSQLKSEESSDDESHPLREEACSSQSQESGEFSLQSSNASKLSQCSSKDSDSEESDCNIKLLDSQSDQTSKLRLSHFSKKDTPLRNKVPGLYKSSSADSLSTTKIKPLGPARASGLSKKPASIQKRKHHNAENKPGLQIKLNELWKNFGFKKDSEKLPPCKKPLSPVRDNIQLTPEAEEDIFNKPECGRVQRAIFQ
modifications: N-terminal YFP tag
B2: hEXO1-K418A: NLS mutant (protein, UniProt Q9UQ84 1-846, looked up, variant K418A)
Exonuclease 1: B1 Exonuclease 1 with K418A, A506F, A507F
modifications: N-terminal YFP tag

What was measured:
[1] = tested on: PCNA replication foci in NIH3T3 cells; format: cell-based, murine
How it was run: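 Murine NIH3T3 cells were kept in DMEM with 10% FBS and penicillin/streptomycin at 37 °C, 10% CO₂. Cells (2*10⁵ per glass-bottom dish) were seeded 24 h before ExGen500 co-transfection with 3 μg total plasmid (CFP-PCNA plus YFP fusion). Confocal imaging at 24–48 h. Co-transfected cells were counted and binned by pattern, e.g. "no foci" (diffuse CFP-PCNA, diffuse nuclear YFP).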

hMLH1 = details: MIP-box mutant; ref [52]; cited from earlier work
[2] = tested on: laser induced DNA double strand breaks in HeLa cells; format: cell-based; details: laser irradiation
[3] = tested on: laser induced DNA double strand breaks in HeLa cells; details: NLS mutant, ref [43]; cited from earlier work

Molecule | Small foci (CFP-PCNA) ([1]; CFP channel (CFP-PCNA) in cells co-expressing the hEXO1 protein, early S-phase foci, 50 co-transfected cells) [%] | Large foci (CFP-PCNA) ([1]; CFP channel (CFP-PCNA) in cells co-expressing the hEXO1 protein, late S-phase foci, 50 co-transfected cells) [%] | Mid Foci (CFP-PCNA) ([1]; CFP channel (CFP-PCNA) in cells co-expressing the hEXO1 protein, mid S-phase foci, 50 co-transfected cells) [%] | effect of expression on S-phase distribution ([1]; NIH3T3 cells co-expressing CFP-PCNA) | foci formation and co-localization with PCNA during S-phase ([1]; NIH3T3 cells co-transfected with CFP-PCNA, 24–48 h) | sub-cellular localization ([1]; NIH3T3 cells, confocal imaging) | influence of mutation on hEXO1 hMLH1 interaction (hMLH1) | nuclear translocation in response to laser induced DNA damage [2] | nuclear localization in untreated cells [3]
B1 | 4 | 0 | 0 | only very few S-phase cells, co-expressing this variant and PCNA were observed | unable to associate with PCNA in replication foci | higher degree of cytoplasmic distribution | influence hEXO1 hMLH1 interactions | – | –
B2 | – | – | – | – | – | – | – | translocated from the cytoplasm into the nucleus in response to laser induced DNA damage | excluded from the nucleus in untreated cells
